The test system of data set [1] is Neutrophil. Description: (§1) Antioxidant activity against hypoxanthine / xanthine oxidase system-stimulated superoxide radical generation in human neutrophils. Type of data set: functional, cell-based.
In data set [2] the test system is RAW264.7. Kind of data set: Antiinflammatory activity against LPS-stimulated mouse RAW264.7 cells assessed as PGE2 accumulation after 20 hrs by RIA. Format: functional, cell-based. The note with it: RAW264.7, 20 h. The method in brief: (§2)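 RAW 264.7 mouse macrophages (2×10^6/mL) in DMEM with 10% foetal bovine serum were stimulated with E. coli LPS (1 µg/mL) for 20 h alongside compound or vehicle (methanol, 1% v/v). Supernatant PGE2 was measured by radioimmunoassay. Single-point tests used 10 µM, reported as mean ± SEM (n = 9-12) against vehicle-treated stimulated cells. IC50 values carry 95% confidence limits.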

The nature of data set [3]: Antioxidant activity against 12-O-tetradecanoylphorbol-13-acetate-stimulated superoxide radical generation in human neutrophils assessed as chemiluminescence unit per 10^6 cells at 10 uM. Type of data set: functional, Neutrophil. Also noted: unit not given here. The method in brief: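 Human neutrophils (2.5×10^6 cells/mL) were loaded with luminol (40 µM) and stimulated with TPA (1 µM) for 7 min. Chemiluminescence was recorded, with compounds at 10 µM. Controls were stimulated cells given vehicle. Data are mean ± SEM.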

The subject of data set [4] is RAW264.7. Kind of data set: Antiinflammatory activity against LPS-stimulated mouse RAW264.7 cells assessed as nitrite accumulation after 20 hrs by fluorimetry. Format: functional, cell-based. The conditions noted are these: RAW264.7, 20 h. The method in brief: (§3)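 Mouse RAW 264.7 cells (2×10^6/mL) in DMEM plus 10% FBS were stimulated for 20 h with E. coli LPS (1 µg/mL), with compound or 1% v/v methanol vehicle. Nitrite in 10 µL supernatant was read fluorometrically after 10 min in the dark with 2,3-diaminonaphthalene (0.05 mg/mL in 0.62 M HCl). Single-point tests used 10 µM, given as mean ± SEM (n = 9-12). IC50s carry 95% confidence limits.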

Data set [5] is described as follows: Antioxidant activity in cytochalasin B and fMLP-stimulated human neutrophils assessed as inhibition of p-nitrophenol-induced elastase activity at 10 uM.
Data set [6] concerns RAW264.7. Description: Antiinflammatory activity against LPS-stimulated mouse RAW264.7 cells assessed as PGE2 accumulation at 10 uM after 20 hrs by RIA relative to control. Type of data set: functional. The method in brief:
as §2

In data set [7] the test system is RAW264.7. Kind of data set: Antiinflammatory activity against LPS-stimulated mouse RAW264.7 cells assessed as nitrite accumulation at 10 uM after 20 hrs by fluorimetry relative to control. Format: functional. The procedure, abridged:
as §3

Data set [8] addresses T1, Polyunsaturated fatty acid 5-lipoxygenase (Homo sapiens) (UniProt P09917).
T1 sequence (whole entry): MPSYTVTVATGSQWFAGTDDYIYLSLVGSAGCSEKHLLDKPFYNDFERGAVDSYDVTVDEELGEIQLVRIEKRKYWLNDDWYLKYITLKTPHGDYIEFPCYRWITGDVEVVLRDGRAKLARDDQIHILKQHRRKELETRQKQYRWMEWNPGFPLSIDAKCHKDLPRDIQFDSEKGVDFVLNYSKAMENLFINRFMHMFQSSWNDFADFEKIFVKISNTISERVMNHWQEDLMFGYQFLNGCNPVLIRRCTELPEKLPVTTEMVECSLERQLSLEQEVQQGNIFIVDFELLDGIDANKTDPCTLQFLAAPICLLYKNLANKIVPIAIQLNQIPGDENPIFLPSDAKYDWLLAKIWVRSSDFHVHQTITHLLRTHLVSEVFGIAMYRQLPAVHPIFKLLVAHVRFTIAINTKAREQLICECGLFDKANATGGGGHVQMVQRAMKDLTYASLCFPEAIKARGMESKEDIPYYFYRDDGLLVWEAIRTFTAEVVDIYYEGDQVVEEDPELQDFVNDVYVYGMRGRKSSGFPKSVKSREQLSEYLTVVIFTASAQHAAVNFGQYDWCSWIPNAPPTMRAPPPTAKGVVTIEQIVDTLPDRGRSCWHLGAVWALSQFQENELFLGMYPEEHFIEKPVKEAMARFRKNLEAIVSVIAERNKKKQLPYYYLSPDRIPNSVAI
Kind of data set: Inhibition of 5LO-mediated LTB4 production in calcium ionophore A23187-stimulated human neutrophils at 10 uM by RIA.

Data set [9] can be described thus: Cytotoxicity against human neutrophils at 10 uM by MTT assay. Format: cell-based. The note with it: neutrophil. For orientation: Formazan colour is commonly taken as a measure of viable cells.
A short description of data set [10]: as §1. Type of data set: functional, cell-based. The note with it: Neutrophil.
For data set [11], the target named is T2, Polyunsaturated fatty acid 5-lipoxygenase (Homo sapiens, UniProt P09917).
T2 sequence (P09917 whole entry): T1 sequence (whole entry)
Kind of data set: (§4) Inhibition of 5LO-mediated LTB4 production in human neutrophils by RIA.

Data set [12] concerns the target T1, Polyunsaturated fatty acid 5-lipoxygenase (Homo sapiens). The data set is described as §4.
In data set [13] the test system is Neutrophil. Description: (§5) Antioxidant activity against 12-O-tetradecanoylphorbol-13-acetate-stimulated superoxide radical generation in human neutrophils. Type of data set: functional, cell-based.
A short description of data set [14]: as §5. Format: functional, cell-based. The note with it: Neutrophil.

The values that follow come from ChEMBL document CHEMBL1156358, “Inhibition of leukocyte functions by the alkaloid isaindigotone from Isatis indigotica and some new synthetic derivatives” (J Nat Prod, 2001).

The structures appear in SMILES notation. The source made the active and inactive calls. No cut-off for these calls is given here.

`O=c1c2ccccc2nc2n1CC/C2=C\c1ccc(F)cc1`: the result with Neutrophil [1] was inactive. Besides, the values for the IC50 in the data set with RAW264.7 [2] and in the data set with RAW264.7 [4] were 80 nM and greater than 10000 nM, respectively. The Activity was 3221.7 in data set [3]; 19.7 nmol/mL in [5]; 5.7 ng/mL in the data set with RAW264.7 [6]; 438 ng/mL with RAW264.7 [7]; 58.9 ng/mL in [8]; “Non-toxic” in data set [9].
Consider `CS(=O)(=O)Nc1ccc([N+](=O)[O-])cc1OC1CCCCC1` [NS-398], for which the IC50 (as a rule, the concentration at which inhibition is half-maximal) with RAW264.7 [2] was 2.1 nM; with RAW264.7 [4], greater than 10000 nM. For the same molecule, the Activity with RAW264.7 [6] is 3.7 ng/mL.
Consider `CCn1c(=O)ccc2cc(COc3cc(F)cc(C4(OC)CCOCC4)c3)ccc21`, for which the Activity in data set [8] amounted to 4.5 ng/mL.
For the molecule `O=c1c2ccccc2nc2n1CC/C2=C\c1ccc(O)cc1`, in the data set with Neutrophil [1], the result was inactive. The half-inhibitory concentration (IC50) with RAW264.7 [2] and in the data set with RAW264.7 [4] was greater than 10000 nM in each case. For the same molecule, the Activity was 3269.2 in [3]; 16.9 nmol/mL in data set [5]; 15.4 ng/mL with RAW264.7 [6]; 429.8 ng/mL in the data set with RAW264.7 [7]; 55.9 ng/mL in data set [8]; “Non-toxic” in data set [9].
Consider `CC(=N)NCc1cccc(CN)c1` [1400W], for which the IC50 in the data set on RAW264.7 [2] is greater than 10000 nM; in the data set with RAW264.7 [4], 300 nM. Further, in the data set with RAW264.7 [7], the Activity came out at 11.6 ng/mL.
As for `CC(=O)Oc1ccc(/C=C2\CCn3c2nc2ccccc2c3=O)cc1`, the result with Neutrophil [1] was inactive. The Activity in [3] was 2636.4; in data set [5], 19.2 nmol/mL; with RAW264.7 [6], 9.9 ng/mL; in the data set on RAW264.7 [7], 151.2 ng/mL; in [8], 59.8 ng/mL; in data set [9], “Non-toxic”. In addition, the IC50 in the data set on RAW264.7 [4] amounted to 1800 nM.
Take `COc1cc(/C=C2\CCn3c2nc2ccccc2c3=O)cc(OC)c1`: the outcome in the data set on Neutrophil [1] was inactive. For the same molecule, the IC50 with RAW264.7 [2] and with RAW264.7 [4] was greater than 10000 nM in each case. Besides, the Activity in data set [3] is 4150.7; in data set [5], 16.8 nmol/mL; in the data set on RAW264.7 [6], 14.8 ng/mL; in the data set on RAW264.7 [7] it was 437.2 ng/mL; in data set [8] it was 58.4 ng/mL; in [9], “Non-toxic”.
With `O=c1c2ccccc2nc2n1CC/C2=C\c1ccccc1`, the outcome with Neutrophil [1] was inactive. The Activity was 2960.4 in data set [3]; 19.1 nmol/mL in data set [5]; 4.8 ng/mL in the data set with RAW264.7 [6]; 337.1 ng/mL in the data set on RAW264.7 [7]; 61.6 ng/mL in data set [8]; “Non-toxic” in data set [9]. The IC50 in the data set with RAW264.7 [4] is greater than 10000 nM.
With `COc1cc(/C=C2\CCn3c2nc2ccccc2c3=O)cc(OC)c1O` [ISAINDIGOTONE], the IC50 was 42.2 nM in [10]; greater than 10000 nM in the data set on RAW264.7 [2]; greater than 10000 nM with RAW264.7 [4]; 40 nM in data set [11]; 41.8 nM in data set [14]. The Activity in [3] is 570.6; in data set [5], 19.3 nmol/mL; in data set [12] it was “Dose-dependent effect”; with RAW264.7 [6], 20.3 ng/mL; with Neutrophil [13] it was “Dose-dependent effect”; in the data set with RAW264.7 [7] it was 459.3 ng/mL. In addition, the Activity in data set [8] is 4.2 ng/mL; in [9], “Non-toxic”.
`O=c1c2ccccc2nc2n1CC/C2=C\c1ccc(C(F)(F)F)cc1`: the result in the data set with Neutrophil [1] was inactive. Also, the IC50 in the data set with RAW264.7 [2] and with RAW264.7 [4] was greater than 10000 nM each time. For the same molecule, the Activity in data set [3] is 4101.1; in [5], 19.3 nmol/mL; in the data set with RAW264.7 [6], 15.6 ng/mL; in the data set on RAW264.7 [7], 448 ng/mL; in data set [8] it was 57.9 ng/mL; in data set [9], “Non-toxic”.
Turning to `COc1cc(/C=C2\CCn3c2nc2ccccc2c3=O)cc(OC)c1OC(C)=O`, the outcome in the data set with Neutrophil [1] was inactive. Also, the IC50 in the data set on RAW264.7 [2] turned out to be 200 nM; with RAW264.7 [4], 4200 nM; in data set [11], 600 nM. The Activity in [3] was 2486.9; in [5] it was 18.6 nmol/mL; in data set [12], “Dose-dependent effect”; with RAW264.7 [6], 6.7 ng/mL; with RAW264.7 [7], 143.4 ng/mL; in data set [8], 13.5 ng/mL. In addition, the Activity entry in [9] is “Non-toxic”.
